{
  "source": "ChEMBL document CHEMBL6134766",
  "about": "“Design, synthesis, and evaluation of benzhydrylpiperazine-based novel dual COX-2/5-LOX inhibitors with anti-inflammatory and anti-cancer activity” (RSC Med Chem, 2025)",
  "key": {"[1]": {"molecular_target": "T1, Polyunsaturated fatty acid 5-lipoxygenase (Homo sapiens, UniProt P09917)", "T1 sequence (P09917 whole entry)": "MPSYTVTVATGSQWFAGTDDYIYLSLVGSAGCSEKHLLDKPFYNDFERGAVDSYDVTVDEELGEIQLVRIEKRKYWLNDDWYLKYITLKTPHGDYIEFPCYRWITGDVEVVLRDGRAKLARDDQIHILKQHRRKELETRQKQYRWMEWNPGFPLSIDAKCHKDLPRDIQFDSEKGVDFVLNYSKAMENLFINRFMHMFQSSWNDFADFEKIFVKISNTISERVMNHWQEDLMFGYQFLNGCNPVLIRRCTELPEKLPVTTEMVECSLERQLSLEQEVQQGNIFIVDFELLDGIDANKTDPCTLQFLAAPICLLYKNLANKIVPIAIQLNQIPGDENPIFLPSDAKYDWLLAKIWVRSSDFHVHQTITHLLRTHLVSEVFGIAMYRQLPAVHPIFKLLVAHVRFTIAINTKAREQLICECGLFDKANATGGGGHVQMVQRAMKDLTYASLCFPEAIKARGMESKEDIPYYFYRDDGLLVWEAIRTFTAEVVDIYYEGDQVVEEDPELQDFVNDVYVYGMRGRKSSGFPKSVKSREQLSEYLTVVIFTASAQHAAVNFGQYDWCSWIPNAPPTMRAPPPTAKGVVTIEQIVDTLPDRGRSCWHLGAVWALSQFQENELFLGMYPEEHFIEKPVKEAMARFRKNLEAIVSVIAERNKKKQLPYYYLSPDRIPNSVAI", "assay": "Inhibition of 5-LOX (unknown origin) using arachidonic acid as substrate preincubated for 5 mins followed by substrate addition measured after 10 mins by spectrophotometry"}, "Rattus norvegicus [2]": {"system": "Rattus norvegicus", "assay": "Anti-inflammatory activity in carrageenan-induced paw edema Wistar rat model assessed as swelling thickness of paw at 10 mg/kg, po measured immediately by digital vernier caliper (reference value: 3.48 +/- 0.21 millimeter)", "assay_type": "functional"}, "Rattus norvegicus [3]": {"system": "Rattus norvegicus", "assay": "Anti-inflammatory activity in carrageenan-induced paw edema Wistar rat model assessed as swelling thickness of paw at 10 mg/kg, po measured after 1 hr by digital vernier caliper (reference value: 8.47 +/- 0.25 millimeter)", "assay_type": "functional"}, "Rattus norvegicus [4]": {"system": "Rattus norvegicus", "assay": "Anti-inflammatory activity in carrageenan-induced paw edema Wistar rat model assessed as swelling thickness of paw at 10 mg/kg, po measured after 2 hrs by digital vernier caliper (reference value: 8.65 +/- 0.53 millimeter)", "assay_type": "functional"}, "Rattus norvegicus [5]": {"system": "Rattus norvegicus", "assay": "Anti-inflammatory activity in carrageenan-induced paw edema Wistar rat model assessed as swelling thickness of paw at 10 mg/kg, po measured after 4 hrs by digital vernier caliper (reference value: 8.36 +/- 0.78 millimeter)", "assay_type": "functional"}, "Rattus norvegicus [6]": {"system": "Rattus norvegicus", "assay": "Anti-inflammatory activity in carrageenan-induced paw edema Wistar rat model assessed as swelling thickness of paw at 5 mg/kg, po measured after 5 hrs by digital vernier caliper (reference value: 8.47 +/- 0.32 millimeter)", "assay_type": "functional"}, "Rattus norvegicus [7]": {"system": "Rattus norvegicus", "assay": "Anti-inflammatory activity in carrageenan-induced paw edema Wistar rat model assessed as swelling thickness of paw at 10 mg/kg, po measured after 5 hrs by digital vernier caliper (reference value: 8.47 +/- 0.32 millimeter)", "assay_type": "functional"}, "Rattus norvegicus [8]": {"system": "Rattus norvegicus", "assay": "Anti-inflammatory activity in carrageenan-induced paw edema Wistar rat model assessed as swelling thickness of paw at 5 mg/kg, po measured after 6 hrs by digital vernier caliper (reference value: 8.33 +/- 0.42 millimeter)", "assay_type": "functional"}, "Rattus norvegicus [9]": {"system": "Rattus norvegicus", "assay": "Anti-inflammatory activity in carrageenan-induced paw edema Wistar rat model assessed as swelling thickness of paw at 10 mg/kg, po measured after 6 hrs by digital vernier caliper (reference value: 8.33 +/- 0.42 millimeter)", "assay_type": "functional"}, "Rattus norvegicus [10]": {"system": "Rattus norvegicus", "assay": "Anti-inflammatory activity in carrageenan-induced paw edema Wistar rat model assessed as inhibition of PGE2 level administered orally measured for 6 hrs by ELISA", "assay_type": "functional, organism-based", "conditions": "dose 5-20 mg/kg, route po", "in_short": "(§1)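 Paw tissue taken from carrageenan-edema rats dosed orally at 5, 10 or 20 mg kg−1. Tissue rinsed in PBS pH 7.4, minced, homogenized, filtered and centrifuged at 2000 rpm for 20 min at 4 °C. Supernatant assayed by ELISA for PGE2, IL-6, TNF-α and IL-10. Data as mean ± SD.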"}, "Rattus norvegicus [11]": {"system": "Rattus norvegicus", "assay": "Anti-inflammatory activity in carrageenan-induced paw edema Wistar rat model assessed as decrease in IL-6 level in paw tissue at 5 to 20 mg/kg, po measured for 6 hrs by ELISA", "assay_type": "functional, organism-based", "conditions": "dose 5-20 mg/kg", "in_short": "as §1"}, "Rattus norvegicus [12]": {"system": "Rattus norvegicus", "assay": "Anti-inflammatory activity in arachidonic acid-induced paw edema Wistar rat model assessed as swelling thickness of paw at 10 mg/kg, po measured after 1 hr by digital vernier caliper (reference value: 6.51 +/- 0.37 millimeter)", "assay_type": "functional"}, "[13]": {"assay": "Toxicity in fasting Wistar rat assessed as ulcer score at 20 mg/kg, po via gavage treated for 3 days consecutively by H and E staining based analysis (reference value: 0)", "assay_type": "organism-based", "conditions": "in vivo, 72 h, time 3 day", "in_short": "(§2)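 Fasted rats, n = 6/group, gavaged once daily for 3 days in 0.3% Na CMC (vehicle control 0.3% CMC); killed under anaesthesia 6 h after day-3 dose; stomachs saline-washed, mucosa examined with hand lens; ulcer score, index and % ulceration by reported scoring; some stomachs formalin-fixed, H&E stained.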"}, "[14]": {"assay": "Toxicity in fasting Wistar rat assessed as ulcer index at 5 mg/kg, po via gavage treated for 3 days consecutively by H and E staining based analysis (reference value: 0)", "assay_type": "organism-based", "conditions": "in vivo, 72 h, time 3 day", "in_short": "as §2"}, "[15]": {"assay": "Toxicity in fasting Wistar rat assessed as ulcer index at 10 mg/kg, po via gavage treated for 3 days consecutively by H and E staining based analysis (reference value: 0)", "assay_type": "organism-based", "conditions": "in vivo, 72 h, time 3 day", "in_short": "as §2"}, "Gastric mucosa": {"system": "Gastric mucosa", "assay": "Antioxidant activity in gastric mucosal tissue in Wistar rat assessed as increase in SOD level at 20 mg/kg, po", "assay_type": "functional, organism-based", "in_short": "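Gastric tissue from fasted rats (dosed orally once daily for 3 days in 0.3% Na CMC) homogenized in cold PBS pH 7.4, centrifuged 1000 rpm, 10 min, 4 °C; protein by Bradford; SOD measured in supernatant per reported procedure.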"}, "[16]": {"assay": "Toxicity in Wistar rat assessed as change in serum AST level at 20 mg/kg, po", "assay_type": "organism-based", "conditions": "in vivo", "in_short": "(§3)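 Rats dosed orally in 0.3% Na CMC; retro-orbital blood clotted at room temperature, serum separated at 2000 rpm, 20 min, 4 °C; ALT, AST, creatinine and urea by commercial kits; n = 6 per group, mean ± SD; Tukey test after repeated-measures one-way ANOVA.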"}, "[17]": {"assay": "Toxicity in Wistar rat assessed as change in serum urea level at 20 mg/kg, po", "assay_type": "organism-based", "conditions": "in vivo", "in_short": "as §3"}, "Rattus norvegicus [18]": {"system": "Rattus norvegicus", "assay": "Anti-inflammatory activity in Wistar rat assessed as reduction in ADP/collagen-induced platelet aggregation at 20 mg/kg, po", "assay_type": "functional, organism-based", "in_short": "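Platelet-rich plasma from treated rats (n = 6/group) adjusted to 4 × 10^8 platelets per ml in Tyrode's buffer. Absorbance read at 570 nm, then aggregation induced with ADP plus 5 μg ml−1 collagen. Plates incubated 5 min at 37 °C with shaking and absorbance re-read at 570 nm. Percent aggregation derived from the absorbance change.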"}, "Rattus norvegicus [19]": {"system": "Rattus norvegicus", "assay": "Cardio-protective activity in ISO-treated Wistar rat assessed as decrease in serum CK-MB level at 20 mg/kg, po", "assay_type": "functional, organism-based", "in_short": "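Rats (n = 6/group) given ISO 100 mg kg−1 s.c., then oral test compound in 0.3% CMC; vehicle controls. Retro-orbital blood, serum separated at 4000 rpm, 4 °C, 10 min; LDH and CK-MB by commercial kits; mean ± SD.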"}},
  "note": "pIC50: −log10 of the molar value. Activity calls are given as the source filed them. No cut-off for these calls is given here.",
  "data": [
    {"compound": "O=[N+]([O-])c1ccc(-c2nnc(CN3CCN(C(c4ccccc4)c4ccc(Cl)cc4)CC3)o2)cc1", "note": "(stereo not given)", "values": [
      {"measurement": "pIC50", "setting": "[1]", "value": 5.04},
      {"measurement": "Activity", "setting": "Rattus norvegicus [2]", "value": 3.44, "unit": "mm"},
      {"measurement": "Activity", "setting": "Rattus norvegicus [3]", "value": 5.32, "unit": "mm"},
      {"measurement": "Activity", "setting": "Rattus norvegicus [4]", "value": 4.55, "unit": "mm"},
      {"measurement": "Activity", "setting": "Rattus norvegicus [5]", "value": 3.88, "unit": "mm"},
      {"measurement": "Activity", "setting": "Rattus norvegicus [6]", "value": 4.22, "unit": "mm"},
      {"measurement": "Activity", "setting": "Rattus norvegicus [7]", "value": 3.76, "unit": "mm"},
      {"measurement": "Activity", "setting": "Rattus norvegicus [8]", "value": 4.14, "unit": "mm"},
      {"measurement": "Activity", "setting": "Rattus norvegicus [9]", "value": 3.89, "unit": "mm"},
      {"measurement": "inhibition", "setting": "Rattus norvegicus [10]", "value": "Dose-dependent-effect"},
      {"measurement": "Activity", "setting": "Rattus norvegicus [11]", "value": "Active"},
      {"measurement": "Activity", "setting": "Rattus norvegicus [12]", "value": 2.3, "unit": "mm"},
      {"measurement": "Activity", "setting": "[13]", "value": 0.093},
      {"measurement": "UI", "setting": "[14]", "value": 1.041},
      {"measurement": "UI", "setting": "[15]", "value": 3.125},
      {"measurement": "Activity", "setting": "Gastric mucosa", "value": "Active"},
      {"measurement": "Activity", "setting": "[16]", "value": "Non-toxic"},
      {"measurement": "Activity", "setting": "[17]", "value": "Non-toxic"},
      {"measurement": "Activity", "setting": "Rattus norvegicus [18]", "value": "Active"},
      {"measurement": "Activity", "setting": "Rattus norvegicus [19]", "value": "Active"}
    ]},
    {"compound": "Clc1ccc(-c2nnc(CN3CCN(C(c4ccccc4)c4ccc(Cl)cc4)CC3)o2)cc1", "note": "(stereo not given)", "values": [
      {"measurement": "pIC50", "setting": "[1]", "value": 5.10},
      {"measurement": "Activity", "setting": "Rattus norvegicus [2]", "value": 3.21, "unit": "mm"},
      {"measurement": "Activity", "setting": "Rattus norvegicus [3]", "value": 5.15, "unit": "mm"},
      {"measurement": "Activity", "setting": "Rattus norvegicus [4]", "value": 3.96, "unit": "mm"},
      {"measurement": "Activity", "setting": "Rattus norvegicus [5]", "value": 3.32, "unit": "mm"},
      {"measurement": "Activity", "setting": "Rattus norvegicus [6]", "value": 3.98, "unit": "mm"},
      {"measurement": "Activity", "setting": "Rattus norvegicus [7]", "value": 3.29, "unit": "mm"},
      {"measurement": "Activity", "setting": "Rattus norvegicus [8]", "value": 4.14, "unit": "mm"},
      {"measurement": "Activity", "setting": "Rattus norvegicus [9]", "value": 3.37, "unit": "mm"},
      {"measurement": "inhibition", "setting": "Rattus norvegicus [10]", "value": "Dose-dependent-effect"},
      {"measurement": "Activity", "setting": "Rattus norvegicus [11]", "value": "Active"},
      {"measurement": "Activity", "setting": "Rattus norvegicus [12]", "value": 2.01, "unit": "mm"},
      {"measurement": "Activity", "setting": "[13]", "value": 0.018},
      {"measurement": "UI", "setting": "[14]", "value": 0},
      {"measurement": "UI", "setting": "[15]", "value": 2.083},
      {"measurement": "Activity", "setting": "Gastric mucosa", "value": "Active"},
      {"measurement": "Activity", "setting": "[16]", "value": "Non-toxic"},
      {"measurement": "Activity", "setting": "[17]", "value": "Non-toxic"},
      {"measurement": "Activity", "setting": "Rattus norvegicus [18]", "value": "Active"},
      {"measurement": "Activity", "setting": "Rattus norvegicus [19]", "value": "Active"}
    ]}
  ]
}
